According to ChEMBL document CHEMBL1135723, “New type of metalloproteinase inhibitor: design and synthesis of new phosphonamide-based hydroxamic acids” (J Med Chem, 2002):

What was measured:
[1] = target: T1, Disintegrin and metalloproteinase domain-containing protein 9 (Homo sapiens, UniProt Q13443); assay: Inhibition of the heparin binding epidermal growth factor (HB-EGF) release from fibrosarcoma HT1080 transfectants expressing […] (AP) tagged HB-EGF stimulated by 12-O-tetradecanoylphorbol 13-acetate(TPA).
T1 sequence (Q13443 whole entry): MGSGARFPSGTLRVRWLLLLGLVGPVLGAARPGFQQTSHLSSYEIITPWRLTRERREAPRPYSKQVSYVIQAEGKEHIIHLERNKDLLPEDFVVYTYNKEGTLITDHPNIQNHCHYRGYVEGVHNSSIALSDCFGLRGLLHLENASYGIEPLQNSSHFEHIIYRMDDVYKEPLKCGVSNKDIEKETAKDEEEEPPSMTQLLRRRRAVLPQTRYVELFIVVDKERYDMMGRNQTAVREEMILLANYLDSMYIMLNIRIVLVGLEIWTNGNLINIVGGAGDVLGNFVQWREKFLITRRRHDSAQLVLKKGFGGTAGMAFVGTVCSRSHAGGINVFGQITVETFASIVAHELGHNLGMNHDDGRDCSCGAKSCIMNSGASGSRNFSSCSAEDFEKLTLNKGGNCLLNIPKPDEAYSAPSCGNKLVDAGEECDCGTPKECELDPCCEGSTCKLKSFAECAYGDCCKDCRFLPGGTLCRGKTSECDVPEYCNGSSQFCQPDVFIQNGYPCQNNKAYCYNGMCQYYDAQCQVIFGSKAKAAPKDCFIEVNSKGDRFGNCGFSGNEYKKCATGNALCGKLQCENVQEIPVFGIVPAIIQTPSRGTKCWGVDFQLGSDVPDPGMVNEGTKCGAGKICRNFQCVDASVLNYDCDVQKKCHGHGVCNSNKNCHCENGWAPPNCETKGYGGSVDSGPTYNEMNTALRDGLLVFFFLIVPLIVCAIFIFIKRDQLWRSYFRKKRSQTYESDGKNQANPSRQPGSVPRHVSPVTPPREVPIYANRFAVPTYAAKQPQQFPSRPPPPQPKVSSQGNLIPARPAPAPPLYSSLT
Outline: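 HT-1080 transfectants in MEM/10% FCS seeded at 2 × 10⁵ cells/well, grown 24 h, PBS-washed, preincubated 30 min with compound in MEM containing 1% DMSO. Stimulated with TPA (60 nM) for 60 min. Supernatant heated 10 min at 65 °C to kill endogenous phosphatases, then incubated 2 h with p-nitrophenyl phosphate (1 mg/mL) in 1 M diethanolamine, pH 9.8; A405. IC50 from a concentration series.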

[2] = target: Stromelysin-1 (Homo sapiens, UniProt P08254); assay: Inhibitory activity against matrix metalloprotease-3 (MMP-3)(stromelysin-1).
Stromelysin-1, sequence (P08254 whole entry): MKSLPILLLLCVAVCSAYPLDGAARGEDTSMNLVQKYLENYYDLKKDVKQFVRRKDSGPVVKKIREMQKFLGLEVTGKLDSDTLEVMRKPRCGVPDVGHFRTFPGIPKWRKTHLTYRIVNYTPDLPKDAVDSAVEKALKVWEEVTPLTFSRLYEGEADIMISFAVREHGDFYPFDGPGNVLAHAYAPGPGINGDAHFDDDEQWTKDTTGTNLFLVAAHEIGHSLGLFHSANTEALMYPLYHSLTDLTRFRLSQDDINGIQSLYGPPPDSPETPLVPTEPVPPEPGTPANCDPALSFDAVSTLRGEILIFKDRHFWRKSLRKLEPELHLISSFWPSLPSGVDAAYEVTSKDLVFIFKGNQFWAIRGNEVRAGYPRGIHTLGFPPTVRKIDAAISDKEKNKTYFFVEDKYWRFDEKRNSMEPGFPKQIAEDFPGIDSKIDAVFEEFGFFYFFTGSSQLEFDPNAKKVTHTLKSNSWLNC
Outline: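 Recombinant human MMP-3 activated with 1 mM p-aminophenylmercuric acetate, 1 h, 37 °C. Compound in 50 mM Tris, 150 mM NaCl, 10 mM CaCl2, 0.05% Brij-35, pH 7.5, preincubated with enzyme 10 min at 37 °C. Fluorescence-quenched peptide substrate added, 2 h at 37 °C; Ex/Em 320/405 nm. Ki from percent inhibition and substrate Km.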

[3] = target: Matrix metalloproteinase-9 (Homo sapiens, UniProt P14780); assay: Inhibitory activity against matrix metalloprotease-9 (MMP-9)(gelatinase-B).
Matrix metalloproteinase-9, sequence (P14780 whole entry, the tested form may be a part): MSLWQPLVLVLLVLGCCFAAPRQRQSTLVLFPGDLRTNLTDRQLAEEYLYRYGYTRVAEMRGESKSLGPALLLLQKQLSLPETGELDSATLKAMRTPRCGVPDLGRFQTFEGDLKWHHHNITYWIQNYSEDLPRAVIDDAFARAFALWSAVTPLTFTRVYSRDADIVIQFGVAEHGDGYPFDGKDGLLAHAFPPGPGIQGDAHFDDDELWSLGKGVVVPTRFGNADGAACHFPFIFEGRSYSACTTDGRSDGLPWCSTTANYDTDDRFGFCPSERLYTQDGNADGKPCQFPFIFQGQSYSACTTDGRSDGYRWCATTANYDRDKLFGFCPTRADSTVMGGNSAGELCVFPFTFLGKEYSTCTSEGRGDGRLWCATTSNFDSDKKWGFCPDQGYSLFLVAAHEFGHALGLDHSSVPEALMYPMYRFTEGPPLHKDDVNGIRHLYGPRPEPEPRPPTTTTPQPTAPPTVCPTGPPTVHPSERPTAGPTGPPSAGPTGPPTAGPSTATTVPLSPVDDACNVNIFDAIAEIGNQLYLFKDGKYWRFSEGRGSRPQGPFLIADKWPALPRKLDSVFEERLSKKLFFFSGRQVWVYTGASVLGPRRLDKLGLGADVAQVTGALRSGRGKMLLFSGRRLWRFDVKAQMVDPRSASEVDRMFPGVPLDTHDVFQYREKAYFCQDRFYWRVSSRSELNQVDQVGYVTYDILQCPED

[4] = target: Disintegrin and metalloproteinase domain-containing protein 17 (Homo sapiens, UniProt P78536); assay: Inhibitory activity against tumor necrosis factor alpha converting enzyme (TACE) from human acute monocytic leukemia cell line.
Disintegrin and metalloproteinase domain-containing protein 17, sequence (P78536 whole entry, the tested form may be a part): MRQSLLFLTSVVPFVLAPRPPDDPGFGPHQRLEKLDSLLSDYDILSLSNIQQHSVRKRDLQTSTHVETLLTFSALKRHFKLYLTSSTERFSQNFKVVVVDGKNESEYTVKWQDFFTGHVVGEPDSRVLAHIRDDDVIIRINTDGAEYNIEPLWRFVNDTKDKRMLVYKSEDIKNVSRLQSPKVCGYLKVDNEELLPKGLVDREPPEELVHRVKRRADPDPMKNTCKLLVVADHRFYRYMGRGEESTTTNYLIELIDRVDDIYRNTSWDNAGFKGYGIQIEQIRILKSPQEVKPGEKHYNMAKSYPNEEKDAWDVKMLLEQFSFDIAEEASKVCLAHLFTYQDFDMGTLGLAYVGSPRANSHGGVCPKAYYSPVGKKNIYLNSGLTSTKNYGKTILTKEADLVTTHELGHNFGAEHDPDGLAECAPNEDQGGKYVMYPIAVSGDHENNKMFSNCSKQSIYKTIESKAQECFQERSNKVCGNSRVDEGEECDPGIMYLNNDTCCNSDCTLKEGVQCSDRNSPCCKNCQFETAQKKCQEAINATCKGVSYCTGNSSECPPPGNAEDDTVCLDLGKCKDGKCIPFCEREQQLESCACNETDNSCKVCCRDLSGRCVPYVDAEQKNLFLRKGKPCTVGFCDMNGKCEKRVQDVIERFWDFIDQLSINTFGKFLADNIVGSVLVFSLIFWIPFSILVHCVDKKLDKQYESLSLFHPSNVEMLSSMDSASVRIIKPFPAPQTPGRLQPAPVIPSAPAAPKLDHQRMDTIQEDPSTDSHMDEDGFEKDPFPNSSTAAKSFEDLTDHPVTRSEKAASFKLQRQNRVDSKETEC

[5] = target: T2, Interstitial collagenase (Homo sapiens, UniProt P03956); assay: Inhibitory activity against matrix metalloprotease-1 (MMP-1)(recombinant human collagenase-1).
T2 sequence (P03956 whole entry): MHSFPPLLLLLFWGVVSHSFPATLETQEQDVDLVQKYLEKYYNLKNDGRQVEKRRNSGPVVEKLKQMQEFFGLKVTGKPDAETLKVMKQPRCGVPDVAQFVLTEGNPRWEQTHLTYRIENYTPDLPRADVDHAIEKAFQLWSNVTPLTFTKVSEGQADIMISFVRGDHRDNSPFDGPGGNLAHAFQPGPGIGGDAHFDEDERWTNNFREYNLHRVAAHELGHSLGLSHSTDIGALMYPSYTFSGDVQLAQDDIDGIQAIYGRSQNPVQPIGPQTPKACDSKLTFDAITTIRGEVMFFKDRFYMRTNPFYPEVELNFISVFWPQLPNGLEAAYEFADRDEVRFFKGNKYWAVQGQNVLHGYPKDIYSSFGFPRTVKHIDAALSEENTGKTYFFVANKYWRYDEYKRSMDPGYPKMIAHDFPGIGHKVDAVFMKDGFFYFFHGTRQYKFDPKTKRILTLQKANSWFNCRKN

## CCOP(=O)(c1ccncc1)N1Cc2ccccc2CC1C(=O)NO (configuration not stated)
[1]
  IC50: 2600 nM
[2]
  Ki: 190 nM
[3]
  Ki: 278 nM
[4]
  Ki: 777 nM
[5]
  Ki: 17.4 nM

## CCCCCCOP(=O)(c1ccc(OC)cc1)N1Cc2ccccc2CC1C(=O)NO (configuration not stated)
[1]
  IC50: 1600 nM
[2]
  Ki: 5.19 nM
[3]
  Ki: 6.57 nM
[4]
  Ki: 32.7 nM
[5]
  Ki: 10.9 nM

## COc1ccc(P(=O)(OCCc2ccccc2)N2Cc3ccccc3CC2C(=O)NO)cc1 (configuration not stated)
[1]
  IC50: 3110 nM
[2]
  Ki: 8.15 nM
[3]
  Ki: 5.22 nM
[4]
  Ki: 42.2 nM
[5]
  Ki: 4.43 nM

## CCOP(=O)(c1ccc(Oc2ccncc2)cc1)N1Cc2ccccc2CC1C(=O)NO (configuration not stated)
[1]
  IC50: 660 nM
[2]
  Ki: 4.85 nM
[3]
  Ki: 0.6 nM
[4]
  Ki: 13.8 nM
[5]
  Ki: 39.8 nM

## CCO[P@@](=O)(c1ccc(OC)cc1)N1Cc2ccccc2CC1C(=O)NO (some centres not stated)
[1]
  IC50: 230 nM
[2]
  Ki: 5.2 nM
[3]
  Ki: 5.05 nM
[4]
  Ki: 7.15 nM
[5]
  Ki: 4.58 nM

## CCOP(=O)(c1ccc(OC)cc1)N1CCCC1C(=O)NO (configuration not stated)
[1]
  IC50: > 10000 nM
[2]
  Ki: 527 nM
[3]
  Ki: 316 nM
[4]
  Ki: > 780 nM
[5]
  Ki: > 850 nM

## CCOCCOP(=O)(c1ccc(OC)cc1)N1Cc2ccccc2CC1C(=O)NO (configuration not stated)
[1]
  IC50: 510 nM
[2]
  Ki: 5.43 nM
[3]
  Ki: 6.36 nM
[4]
  Ki: 18.9 nM
[5]
  Ki: 6.75 nM

## CCOP(=O)(c1ccc(Oc2ccc(N)cc2)cc1)N1Cc2ccccc2CC1C(=O)NO (configuration not stated)
[1]
  IC50: 1670 nM
[2]
  Ki: 0.5 nM
[3]
  Ki: 0.1 nM
[4]
  Ki: 21.7 nM
[5]
  Ki: 6.5 nM

## COc1ccc(P(=O)(OCCc2ccc(-c3ccccc3)cc2)N2Cc3ccccc3CC2C(=O)NO)cc1 (configuration not stated)
[1]
  IC50: 3560 nM
[2]
  Ki: 12.8 nM
[3]
  Ki: 6.47 nM
[4]
  Ki: 90.2 nM
[5]
  Ki: 7.33 nM

## COc1ccc(P(=O)(OCCc2ccccn2)N2Cc3ccccc3CC2C(=O)NO)cc1 (configuration not stated)
[1]
  IC50: 180 nM
[2]
  Ki: 6.41 nM
[3]
  Ki: 3.42 nM
[4]
  Ki: 120 nM
[5]
  Ki: 3.14 nM

## CCO[P@](=O)(c1ccc(OC)cc1)N1Cc2ccccc2CC1C(=O)NO (some centres not stated)
[1]
  IC50: > 10000 nM
[2]
  Ki: > 650 nM
[3]
  Ki: > 800 nM
[4]
  Ki: > 780 nM
[5]
  Ki: > 850 nM

## CCN(CC)CCOP(=O)(c1ccc(OC)cc1)N1Cc2ccccc2CC1C(=O)NO (configuration not stated)
[1]
  IC50: 1140 nM
[2]
  Ki: 82.4 nM
[3]
  Ki: 16.7 nM
[4]
  Ki: 33.2 nM
[5]
  Ki: 10.7 nM

## COc1ccc(P(=O)(OC(C)C)N2Cc3ccccc3CC2C(=O)NO)cc1 (configuration not stated)
[1]
  IC50: 2240 nM
[2]
  Ki: 24.4 nM
[3]
  Ki: 23.2 nM
[5]
  Ki: 17.8 nM

## CCOP(=O)(c1ccc(OC)cc1)N1CCN(C(=O)OCc2ccccc2)CC1C(=O)NO (configuration not stated)
[1]
  IC50: 430 nM
[2]
  Ki: 14.9 nM
[3]
  Ki: 5.2 nM
[4]
  Ki: 7.99 nM
[5]
  Ki: 20.1 nM

## CCOP(=O)(c1ccc(N)cc1)N1Cc2ccccc2CC1C(=O)NO (configuration not stated)
[1]
  IC50: 660 nM
[2]
  Ki: 162 nM
[3]
  Ki: 95.6 nM
[4]
  Ki: 75.8 nM
[5]
  Ki: 58.8 nM

## CCOP(=O)(c1ccc(F)cc1)N1Cc2ccccc2CC1C(=O)NO (configuration not stated)
[1]
  IC50: 300 nM
[2]
  Ki: 64.4 nM
[3]
  Ki: 51.9 nM
[5]
  Ki: 0.97 nM

## CCOP(=O)(c1ccc(OC)cc1)N1Cc2ccsc2CC1C(=O)NO (configuration not stated)
[1]
  IC50: 520 nM
[2]
  Ki: 5.2 nM
[3]
  Ki: 3.8 nM
[4]
  Ki: 6.45 nM
[5]
  Ki: 4.1 nM

## CCOP(=O)(c1ccc(OC)cc1)N1Cc2cc(N)ccc2CC1C(=O)NO (configuration not stated)
[1]
  IC50: 190 nM
[2]
  Ki: 12.3 nM
[3]
  Ki: 11 nM
[4]
  Ki: 37.4 nM
[5]
  Ki: 10.7 nM

## CCOP(=O)(c1cccs1)N1Cc2ccccc2CC1C(=O)NO (configuration not stated)
[1]
  IC50: 890 nM
[2]
  Ki: 67 nM
[3]
  Ki: 59.2 nM
[4]
  Ki: 59.6 nM
[5]
  Ki: 18.7 nM

## CCOP(=O)(c1ccc(C)cc1)N1Cc2ccccc2CC1C(=O)NO (configuration not stated)
[1]
  IC50: 1890 nM
[2]
  Ki: 72.9 nM
[3]
  Ki: 41.8 nM
[4]
  Ki: 500 nM
[5]
  Ki: 4.9 nM

## CCO[P@@](=O)(c1ccc(OC)cc1)N1Cc2ccccc2C[C@H]1C(=O)NO
[1]
  IC50: > 10000 nM
[2]
  Ki: > 650 nM
[3]
  Ki: 349 nM
[4]
  Ki: > 780 nM
[5]
  Ki: 759 nM

## CCOP(=O)(c1ccc(-c2ccccc2)cc1)N1Cc2ccccc2CC1C(=O)NO (configuration not stated)
[1]
  IC50: 1960 nM
[2]
  Ki: 4.36 nM
[3]
  Ki: 0.31 nM
[4]
  Ki: 50 nM
[5]
  Ki: 9.65 nM

## CCOCCOc1ccc(P(=O)(OCC)N2Cc3ccccc3CC2C(=O)NO)cc1 (configuration not stated)
[1]
  IC50: 70 nM
[2]
  Ki: 29.6 nM
[3]
  Ki: 14.2 nM
[4]
  Ki: 2.98 nM
[5]
  Ki: > 850 nM

## CCOP(=O)(c1ccc(Oc2ccccc2)cc1)N1Cc2ccccc2CC1C(=O)NO (configuration not stated)
[1]
  IC50: 260 nM
[2]
  Ki: 0.53 nM
[3]
  Ki: 0.08 nM
[4]
  Ki: 7.89 nM
[5]
  Ki: 1.81 nM

## CCOP(=O)(c1ccc(OC)cc1)N1Cc2nccnc2CC1C(=O)NO (configuration not stated)
[1]
  IC50: 560 nM
[2]
  Ki: 10.7 nM
[3]
  Ki: 7 nM
[4]
  Ki: 13.7 nM
[5]
  Ki: 7.8 nM

## CCO[P@](=O)(c1ccc(OC)cc1)N1Cc2ccccc2C[C@H]1C(=O)NO
[1]
  IC50: > 10000 nM
[2]
  Ki: > 650 nM
[3]
  Ki: > 800 nM
[4]
  Ki: > 780 nM
[5]
  Ki: > 850 nM

## CCOP(=O)(c1ccc(OC)cc1)N1Cc2[nH]c3ccccc3c2CC1C(=O)NO (configuration not stated)
[1]
  IC50: 800 nM
[2]
  Ki: 2.04 nM
[3]
  Ki: 1.13 nM
[4]
  Ki: 2.2 nM
[5]
  Ki: 2.02 nM

## CCOP(=O)(c1ccccc1)N1Cc2ccccc2CC1C(=O)NO (configuration not stated)
[1]
  IC50: 370 nM
[2]
  Ki: 34.9 nM
[3]
  Ki: 42.7 nM
[4]
  Ki: 11.2 nM
[5]
  Ki: 11.4 nM

## CCOP(=O)(/C=C/c1ccccc1)N1Cc2ccccc2CC1C(=O)NO (configuration not stated)
[1]
  IC50: 910 nM
[2]
  Ki: 29.7 nM
[3]
  Ki: 88.8 nM
[4]
  Ki: 37.4 nM
[5]
  Ki: 160 nM

## CCOP(=O)(c1ccccc1F)N1Cc2ccccc2CC1C(=O)NO (configuration not stated)
[1]
  IC50: 1060 nM
[2]
  Ki: 47.8 nM
[3]
  Ki: 32.1 nM
[4]
  Ki: 73.6 nM
[5]
  Ki: 24 nM

## COc1ccc(P(=O)(OC)N2Cc3ccccc3CC2C(=O)NO)cc1 (configuration not stated)
[1]
  IC50: 70 nM
[2]
  Ki: 2.95 nM
[3]
  Ki: 2.03 nM
[4]
  Ki: 8.92 nM
[5]
  Ki: 3.64 nM

## COc1ccc(P(=O)(OCC2CCCCC2)N2Cc3ccccc3CC2C(=O)NO)cc1 (configuration not stated)
[1]
  IC50: 1340 nM
[2]
  Ki: 2.43 nM
[3]
  Ki: 4.56 nM
[4]
  Ki: 15.5 nM
[5]
  Ki: 6.67 nM

## CCOP(=O)(CCc1ccccc1)N1Cc2ccccc2CC1C(=O)NO (configuration not stated)
[1]
  IC50: 700 nM
[2]
  Ki: 11.6 nM
[3]
  Ki: 38.3 nM
[4]
  Ki: 14.2 nM
[5]
  Ki: 20.8 nM

## CCOP(=O)(c1cccc(F)c1)N1Cc2ccccc2CC1C(=O)NO (configuration not stated)
[1]
  IC50: 830 nM
[2]
  Ki: 51.4 nM
[3]
  Ki: 80.1 nM
[4]
  Ki: 22.8 nM
[5]
  Ki: 27.1 nM

## CCCCOP(=O)(c1ccc(OC)cc1)N1Cc2ccccc2CC1C(=O)NO (configuration not stated)
[1]
  IC50: 810 nM
[2]
  Ki: 24 nM
[3]
  Ki: 9.12 nM
[5]
  Ki: 5.39 nM
